Legend:
[1] = target: T1, Sterol O-acyltransferase 1 (Rattus norvegicus) (UniProt O70536); assay: In vitro inhibition of acyl coenzyme A:cholesterol acyltransferase; design: concentration or dose not given beside the values; conditions: concentration not given here
T1 sequence (whole entry): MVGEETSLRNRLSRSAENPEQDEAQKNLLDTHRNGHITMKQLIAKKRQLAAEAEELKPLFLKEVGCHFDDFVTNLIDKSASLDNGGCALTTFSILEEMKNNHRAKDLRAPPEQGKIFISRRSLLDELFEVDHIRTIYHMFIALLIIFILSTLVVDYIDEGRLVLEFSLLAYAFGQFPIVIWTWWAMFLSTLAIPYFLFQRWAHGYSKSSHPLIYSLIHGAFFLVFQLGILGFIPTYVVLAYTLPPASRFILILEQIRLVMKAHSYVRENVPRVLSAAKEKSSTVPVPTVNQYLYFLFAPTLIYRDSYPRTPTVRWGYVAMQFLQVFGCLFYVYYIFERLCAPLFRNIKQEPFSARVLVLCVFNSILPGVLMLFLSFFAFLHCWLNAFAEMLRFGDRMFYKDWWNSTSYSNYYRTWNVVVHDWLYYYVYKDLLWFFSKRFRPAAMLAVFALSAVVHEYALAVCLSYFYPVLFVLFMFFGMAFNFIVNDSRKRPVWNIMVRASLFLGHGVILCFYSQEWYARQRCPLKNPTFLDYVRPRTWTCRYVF
Outline: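 Enzyme fatty acyl-CoA:cholesterol acyltransferase (ACAT), assayed in vitro at a single drug concentration of 5.2 μg/mL. The value is the mean percent inhibition of enzyme activity.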

Rattus norvegicus [2] = assay: In vivo triglyceride lowering activity when dosed at 0.03 % of the diet; assay type: functional
Outline: (§1)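 Normal rats were dosed in the diet. Serum sterol and triglyceride levels were measured and expressed as the mean percent of control values. Significance versus control was reported at p < 0.05, 0.01 and 0.001.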

Rattus norvegicus [3] = assay: In vivo sterol lowering activity when dosed as 0.01 % of the diet; assay type: functional; outline: as §1
Rattus norvegicus [4] = assay: In vivo sterol lowering activity when dosed as 0.03 % of the diet; assay type: functional; outline: as §1
Rattus norvegicus [5] = assay: In vivo sterol lowering activity at dose of 0.10 % of the diet; assay type: functional; outline: as §1
Rattus norvegicus [6] = assay: In vivo triglyceride lowering activity dosed at 0.10 % of the diet.; assay type: functional; outline: as §1
Rattus norvegicus [7] = assay: In vivo triglyceride lowering activity when dosed as 0.025 % of the diet
Rattus norvegicus [8] = assay: In vivo triglyceride lowering activity when dosed as 0.01 % of the diet; assay type: functional; outline: as §1
Rattus norvegicus [9] = assay: In vivo triglyceride lowering activity when dosed at 0.05 % of the diet

| SMILES | inhibition [1] | serum triglyceride level, percent of control (Rattus norvegicus [2]) | serum sterol level, % of control (Rattus norvegicus [3]) | serum sterol level, percent of control (Rattus norvegicus [4]) | serum sterol level, percent of control (Rattus norvegicus [5]) | serum triglyceride, percent of control (Rattus norvegicus [6]) | Diet (Rattus norvegicus [7]) | serum triglyceride level, percent of control (Rattus norvegicus [8]) | Diet (Rattus norvegicus [9]) |
| --- | --- | --- | --- | --- | --- | --- | --- | --- | --- |
| CCCCCCCCCCCCCCCCNc1ccc(C(=O)CCC(=O)O)cc1 | 16% | <72% | 116% | 100% | 109% | <66% | <82% |  |  |
| CCCCCCCCCCCCCCCCNc1ccc(C(=O)O)c(OC)c1 |  |  | 104% | 105% | 98% | 77% |  | 75% | <66% |
| CCCCCCCCCCCCCCCCN(C=O)c1ccc(C(=O)O)cc1 | 12% | 100% | <89% | 96% | 105% | 78% |  | 77% |  |
| CCCCCCCCCCCCCCCCNC1CCC(C(=O)O)CC1 (centres undefined) | < 48% | 79% | 97% | <86% | <75% | 71% |  | 75% |  |
| CCCCCCCCCCCCCCCCNc1ccc(C(=O)NNC(C)=O)cc1 | 21% | <74% | 93% | <83% | 91% | <66% |  | 75% |  |
| CCCCCCCCCCCCCCCCNc1ncc(C(=O)O)cn1 | < 21% | 94% | 108% | 108% | 114% | 93% |  | 89% |  |
| CCCCCCCCCCCCCCCCNc1ccc(C(=O)NC(C)=O)cc1 | < 35% | 73% | 93% | <87% | 91% | 74% |  | 86% |  |
| CCCCCCCCCCCCCCCCNc1ccc(C(=O)OCC(C)O)cc1 (centres undefined) | < 19% | <61% | 96% | <82% | <89% | <59% |  | <67% |  |
| CCCCCCCCCCCCCCCCNc1ccc(C(=O)NS(=O)(=O)c2ccccc2)cc1 | < 22% | <55% | 88% | <84% | <67% | <36% |  | 86% |  |
| CCCCCCCCCCCCCCCCNc1ccc(C(=O)OCC(CO)OC(C)=O)cc1 (centres undefined) | 28% | <71% | 118% | 85% | 86% | <47% |  | 90% |  |
| CCCCCCCCCCCCCCCCNc1ccc(C(=O)CC#N)cc1 | < 22% | 140% | 107% | 104% | 115% | 130% |  | 132% |  |
| CCCCCCCCCCCCCCCCNc1ccc(C(=O)OCC(=O)OCC)cc1 | 15% | 76% | <80% | <81% | <66% | 72% |  | 92% |  |
| CCCCCCCCCCCCCCCCNc1ccc(C(=O)C(C#N)C(=O)OCC)cc1 (centres undefined) | < 40% | 90% | 115% | 100% | 100% | 105% |  | 83% |  |
| CCCCCCCCCCCCCCCCNc1ccc(C(=O)NS(C)(=O)=O)cc1 | 11% | <73% | 94% | <84% | <87% | <54% |  | 77% |  |
| CCCCCCCCCCCCCCCCNc1ccc(C(=O)O)cn1 | < 45% | 88% | 102% | <84% | 90% | 94% |  | 121% |  |
| CCCCCCCCCCCCCCCCNc1ccc(C(=O)NO)cc1 | 9% | 76% | 106% | 106% | 104% | 82% |  | 70% |  |
| CCCCCCCCCCCCCCCCNc1ccc(C(=O)OCC2CO2)cc1 (centres undefined) | 13% | <60% | 92% | <75% | <75% | <53% |  | <74% |  |
| CCCCCCCCCCCCCCCCNc1ccc(C(=O)NCC(=O)OCC)cc1 | 16% | 74% | 92% | 96% | 92% | <69% |  | 78% |  |
| CCCCCCCCCCCCCCCCNc1ccc(CCCC(=O)O)cc1 | < 32% | <61% | 100% | 95% | 97% | <51% |  | <68% |  |
| CCCCCCCCCCCCCCCCNc1ccc(C(=O)CC(=O)C(=O)OC)cc1 | < 43% | 77% | 92% | 96% | 85% | 81% |  | 101% |  |
| CCCCCCCCCCCCCCCCNc1ccc(C(=O)SCCO)cc1 | 1% | 74% | <87% | <86% | <84% | <59% |  | 70% |  |
| Br.CCCCCCCCCCCCCCCCNc1ccc(OC(C)=O)cc1 | 12% | 146% | 92% | 95% | 91% | 117% |  | 108% |  |
| CCCCCCCCCCCCCCCCNc1ccc(C(=O)CC(=O)OCC)cc1 | 2% | <53% | 105% | <83% | <85% | <30% |  | 71% |  |
| CCCCCCCCCCCCCCCCNc1ccc(C(=O)Oc2ccc(Cl)cc2)cc1 | 0% | 85% | 94% | <86% | 91% | 83% |  | 91% |  |
| CCCCCCCCCCCCCCCCNc1ccc(C(=O)Oc2ccc(C(=O)O)cc2)cc1 | < 18% | 81% | 105% | 95% | 93% | 109% |  | 98% |  |

— ChEMBL document CHEMBL1122366, “Potential antiatherosclerotic agents. 3. Substituted benzoic and non benzoic acid analogues of cetaben” (1983)
